Reference: ChEMBL document CHEMBL1255457, “Determination of an inoculum effect with various cephalosporins among clinical isolates of methicillin-susceptible Staphylococcus aureus” (2010)
Values after ≈ are worked out from the molar mass of the structure shown.

Legend:
Type in all cases: functional
Staphylococcus aureus [1] = assay: Antibacterial activity against methicillin-susceptible beta-lactamase negative Staphylococcus aureus using 5x10^7 CFU/ml high inoculum after 24 hrs by broth microdilution method
Summary of the method: (§1)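 Clinical MSSA isolates previously typed by Bla (25 type A, 15 type B, 45 type C, 13 blaZ-negative), with TX0117, ATCC 29213 and ATCC 25923 as controls. Broth microdilution per CLSI, read at 24 h. Standard (~5 × 10^5 CFU/ml) or high (~5 × 10^7 CFU/ml) inoculum set by OD, CFU/ml checked at random. MIC90 and geometric mean MIC per group, compared by Mann-Whitney test.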

Staphylococcus aureus [2] = assay: Antibacterial activity against methicillin-susceptible beta-lactamase positive Staphylococcus aureus using 5x10^7 CFU/ml high inoculum after 24 hrs by broth microdilution method; summary of the method: as §1
Staphylococcus aureus [3] = assay: Antibacterial activity against methicillin-susceptible Bla-producing Staphylococcus aureus type B using 5x10^5 CFU/ml standard inoculum after 24 hrs by broth microdilution method; summary of the method: as §1
Staphylococcus aureus [4] = assay: Antibacterial activity against methicillin-susceptible Bla-producing Staphylococcus aureus type B using 5x10^7 CFU/ml high inoculum after 24 hrs by broth microdilution method; summary of the method: as §1
Staphylococcus aureus [5] = assay: Antibacterial activity against methicillin-susceptible beta-lactamase positive Staphylococcus aureus using 5x10^5 CFU/ml standard inoculum after 24 hrs by broth microdilution method; summary of the method: as §1
Staphylococcus aureus [6] = assay: Antibacterial activity against methicillin-susceptible Bla-producing Staphylococcus aureus type A using 5x10^5 CFU/ml standard inoculum after 24 hrs by broth microdilution method; summary of the method: as §1
Staphylococcus aureus [7] = assay: Antibacterial activity against methicillin-susceptible beta-lactamase negative Staphylococcus aureus using 5x10^5 CFU/ml standard inoculum after 24 hrs by broth microdilution method; summary of the method: as §1
Staphylococcus aureus [8] = assay: Antibacterial activity against methicillin-susceptible Bla-producing Staphylococcus aureus type C using 5x10^7 CFU/ml high inoculum after 24 hrs by broth microdilution method; summary of the method: as §1
Staphylococcus aureus [9] = assay: Antibacterial activity against methicillin-susceptible Bla-producing Staphylococcus aureus type C using 5x10^5 CFU/ml standard inoculum after 24 hrs by broth microdilution method; summary of the method: as §1
Staphylococcus aureus [10] = assay: Antibacterial activity against methicillin-susceptible Bla-producing Staphylococcus aureus type A using 5x10^7 CFU/ml high inoculum after 24 hrs by broth microdilution method; summary of the method: as §1

Compound | MIC (Staphylococcus aureus [1]) | MIC90 (Staphylococcus aureus [1]) | MIC (Staphylococcus aureus [2]) | MIC90 (Staphylococcus aureus [2]) | MIC (Staphylococcus aureus [5]) | MIC90 (Staphylococcus aureus [5]) | MIC (Staphylococcus aureus [7]) | MIC90 (Staphylococcus aureus [7]) | MIC (Staphylococcus aureus [3]) | MIC90 (Staphylococcus aureus [3]) | MIC (Staphylococcus aureus [4]) | MIC90 (Staphylococcus aureus [4]) | MIC (Staphylococcus aureus [6]) | MIC90 (Staphylococcus aureus [6]) | MIC (Staphylococcus aureus [8]) | MIC90 (Staphylococcus aureus [8]) | MIC (Staphylococcus aureus [9]) | MIC90 (Staphylococcus aureus [9]) | MIC (Staphylococcus aureus [10]) | MIC90 (Staphylococcus aureus [10])
Nc1nc(/C(=N/O)C(=O)N[C@@H]2C(=O)N3C(C(=O)O)=C(/C=C4\CCN([C@@H]5CCNC5)C4=O)CS[C@H]23)ns1 [CEFTOBIPROLE] | 0.3 µg/mL (≈ 0.561 µM) | 0.5 µg/mL (≈ 0.935 µM) | 0.7 µg/mL (≈ 1.31 µM) | 1 µg/mL (≈ 1.87 µM) | 0.4 µg/mL (≈ 0.748 µM) | 0.5 µg/mL (≈ 0.935 µM) | 0.3 µg/mL (≈ 0.561 µM) | 0.5 µg/mL (≈ 0.935 µM) | 0.5 µg/mL (≈ 0.935 µM) | 0.5 µg/mL (≈ 0.935 µM) | 0.7 µg/mL (≈ 1.31 µM) | 2 µg/mL (≈ 3.74 µM) | 0.4 µg/mL (≈ 0.748 µM) | 0.5 µg/mL (≈ 0.935 µM) | 0.7 µg/mL (≈ 1.31 µM) | 1 µg/mL (≈ 1.87 µM) | 0.5 µg/mL (≈ 0.935 µM) | 0.5 µg/mL (≈ 0.935 µM) | 0.7 µg/mL (≈ 1.31 µM) | 1 µg/mL (≈ 1.87 µM)
CC1=C(C(=O)O)N2C(=O)[C@@H](NC(=O)[C@H](N)c3ccccc3)[C@H]2SC1 [CEPHALEXIN ANHYDROUS] | 3.1 µg/mL (≈ 8.92 µM) | 4 µg/mL (≈ 11.5 µM) | 10.7 µg/mL (≈ 30.8 µM) | 32 µg/mL (≈ 92.1 µM) | 3.9 µg/mL (≈ 11.2 µM) | 4 µg/mL (≈ 11.5 µM) | 2.5 µg/mL (≈ 7.2 µM) | 4 µg/mL (≈ 11.5 µM) | 3.3 µg/mL (≈ 9.5 µM) | 4 µg/mL (≈ 11.5 µM) | 14.7 µg/mL (≈ 42.3 µM) | 64 µg/mL (≈ 184 µM) | 4.6 µg/mL (≈ 13.2 µM) | 8 µg/mL (≈ 23 µM) | 6.6 µg/mL (≈ 19 µM) | 16 µg/mL (≈ 46.1 µM) | 3.8 µg/mL (≈ 10.9 µM) | 4 µg/mL (≈ 11.5 µM) | 10.6 µg/mL (≈ 30.5 µM) | 32 µg/mL (≈ 92.1 µM)
CC(=O)OCC1=C(C(=O)O)N2C(=O)[C@@H](NC(=O)Cc3cccs3)[C@H]2SC1 [CEPHALOTHIN] | 0.3 µg/mL (≈ 0.757 µM) | 0.5 µg/mL (≈ 1.26 µM) | 1.9 µg/mL (≈ 4.79 µM) | 8 µg/mL (≈ 20.2 µM) | 0.5 µg/mL (≈ 1.26 µM) | 1 µg/mL (≈ 2.52 µM) | 0.3 µg/mL (≈ 0.757 µM) | 0.5 µg/mL (≈ 1.26 µM) | 0.5 µg/mL (≈ 1.26 µM) | 1 µg/mL (≈ 2.52 µM) | 1.3 µg/mL (≈ 3.28 µM) | 4 µg/mL (≈ 10.1 µM) | 0.4 µg/mL (≈ 1.01 µM) | 0.5 µg/mL (≈ 1.26 µM) | 3 µg/mL (≈ 7.57 µM) | 8 µg/mL (≈ 20.2 µM) | 0.6 µg/mL (≈ 1.51 µM) | 1 µg/mL (≈ 2.52 µM) | 2 µg/mL (≈ 5.04 µM) | 8 µg/mL (≈ 20.2 µM)
CCOc1ccc2ccccc2c1C(=O)N[C@@H]1C(=O)N2[C@@H]1SC(C)(C)[C@@H]2C(=O)O [NAFCILLIN] | 0.7 µg/mL (≈ 1.69 µM) | 1 µg/mL (≈ 2.41 µM) | 0.7 µg/mL (≈ 1.69 µM) | 1 µg/mL (≈ 2.41 µM) | 0.4 µg/mL (≈ 0.965 µM) | 0.5 µg/mL (≈ 1.21 µM) | 0.4 µg/mL (≈ 0.965 µM) | 0.5 µg/mL (≈ 1.21 µM) | – | – | – | – | – | – | – | – | – | – | – | –

Continued, in another order:

MIC (Staphylococcus aureus [1]) | MIC90 (Staphylococcus aureus [1]) | MIC (Staphylococcus aureus [2]) | MIC90 (Staphylococcus aureus [2]) | MIC (Staphylococcus aureus [5]) | MIC90 (Staphylococcus aureus [5]) | MIC (Staphylococcus aureus [7]) | MIC90 (Staphylococcus aureus [7]) | Compound | MIC (Staphylococcus aureus [3]) | MIC90 (Staphylococcus aureus [3]) | MIC (Staphylococcus aureus [4]) | MIC90 (Staphylococcus aureus [4]) | MIC (Staphylococcus aureus [6]) | MIC90 (Staphylococcus aureus [6]) | MIC (Staphylococcus aureus [8]) | MIC90 (Staphylococcus aureus [8]) | MIC (Staphylococcus aureus [9]) | MIC90 (Staphylococcus aureus [9]) | MIC (Staphylococcus aureus [10]) | MIC90 (Staphylococcus aureus [10])
3.1 µg/mL (≈ 5.59 µM) | 4 µg/mL (≈ 7.21 µM) | 3.4 µg/mL (≈ 6.13 µM) | 4 µg/mL (≈ 7.21 µM) | 2.9 µg/mL (≈ 5.23 µM) | 4 µg/mL (≈ 7.21 µM) | 3.1 µg/mL (≈ 5.59 µM) | 4 µg/mL (≈ 7.21 µM) | CO/N=C(\C(=O)N[C@@H]1C(=O)N2C(C(=O)O)=C(CSc3nc(=O)c(O)nn3C)CS[C@H]12)c1csc(N)n1 [CEFTRIAXONE] | – | – | – | – | – | – | – | – | – | – | – | –
1 µg/mL (≈ 2.36 µM) | 1 µg/mL (≈ 2.36 µM) | 1 µg/mL (≈ 2.36 µM) | 1 µg/mL (≈ 2.36 µM) | – | – | – | – | CO/N=C(\C(=O)N[C@@H]1C(=O)N2C(C(=O)O)=C(COC(N)=O)CS[C@H]12)c1ccco1 [CEFUROXIME] | – | – | – | – | – | – | – | – | – | – | – | –
